Measured values from ChEMBL document CHEMBL1255211, “Novel azulene-based derivatives as potent multi-receptor tyrosine kinase inhibitors” (Bioorg Med Chem Lett, 2010).

Assays:
[1] = molecular target: T1, Receptor-type tyrosine-protein kinase FLT3 (Homo sapiens, UniProt P36888); test: Inhibition of FLT3 by time resolved fluorescence method
T1 sequence (P36888 whole entry): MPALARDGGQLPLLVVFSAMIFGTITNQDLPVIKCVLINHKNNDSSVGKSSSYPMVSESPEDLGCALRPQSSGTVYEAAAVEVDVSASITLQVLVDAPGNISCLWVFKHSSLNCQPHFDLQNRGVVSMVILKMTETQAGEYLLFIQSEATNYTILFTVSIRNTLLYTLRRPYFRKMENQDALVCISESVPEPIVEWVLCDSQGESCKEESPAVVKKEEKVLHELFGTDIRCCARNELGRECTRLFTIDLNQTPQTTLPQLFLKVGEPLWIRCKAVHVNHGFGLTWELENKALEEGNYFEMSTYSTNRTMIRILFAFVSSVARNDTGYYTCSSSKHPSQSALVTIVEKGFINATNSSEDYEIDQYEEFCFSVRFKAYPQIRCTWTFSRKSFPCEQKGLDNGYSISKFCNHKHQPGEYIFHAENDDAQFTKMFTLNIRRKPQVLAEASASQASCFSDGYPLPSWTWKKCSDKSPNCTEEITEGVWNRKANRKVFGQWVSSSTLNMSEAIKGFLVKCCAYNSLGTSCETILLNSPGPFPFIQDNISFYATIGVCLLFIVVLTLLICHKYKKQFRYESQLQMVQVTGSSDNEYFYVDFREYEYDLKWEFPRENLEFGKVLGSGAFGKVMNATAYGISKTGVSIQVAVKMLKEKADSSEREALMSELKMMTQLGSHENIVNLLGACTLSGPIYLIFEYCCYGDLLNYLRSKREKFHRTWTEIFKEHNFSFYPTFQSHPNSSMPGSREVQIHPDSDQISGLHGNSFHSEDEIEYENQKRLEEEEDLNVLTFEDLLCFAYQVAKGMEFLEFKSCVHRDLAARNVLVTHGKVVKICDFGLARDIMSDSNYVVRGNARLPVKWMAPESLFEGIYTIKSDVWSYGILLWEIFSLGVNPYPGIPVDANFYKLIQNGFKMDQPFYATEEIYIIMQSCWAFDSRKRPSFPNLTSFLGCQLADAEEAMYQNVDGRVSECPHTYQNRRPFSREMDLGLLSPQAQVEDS

[2] = molecular target: Receptor-type tyrosine-protein kinase FLT3 (Homo sapiens, UniProt P36888, ITD); test: Inhibition of FLT3-ITD autophosphorylation in human MV4-11 cells by Western blot analysis; format: cell-based
Procedure, shortened: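 Cells were plated at 2-5 × 10⁵ per well and stimulated with the receptor ligand: SCF for c-Kit, VEGF-162 for KDR, FL for FLT-3. Blots were probed with anti-phosphotyrosine PY99 and reprobed with antibodies to c-Kit, KDR or FLT-3.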

[3] = test system: Rattus norvegicus; test: Volume of distribution at steady state in iv dosed Sprague-Dawley rat; format: ADME, organism-based; conditions: in vivo
Procedure, shortened: (§1)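 Overnight-fasted male SD rats got a single intravenous or oral dose, n = 3 per route. Vehicle was 10% N-methyl-2-pyrrolidone, 20% cremophor EL, 70% phosphate-buffered saline. Plasma was prepared from blood by centrifugation, stored at -80 °C and assayed by LC/MS/MS. Parameters came from noncompartmental analysis and are means of three animals.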

[4] = molecular target: Platelet-derived growth factor receptor beta (Homo sapiens, UniProt P09619); test: Inhibition of PDGFRbeta autophosphorylation by cell based Western blot analysis
[5] = molecular target: T1, Receptor-type tyrosine-protein kinase FLT3; test: Inhibition of FLT3 autophosphorylation in human RS4-11 cells by Western blot analysis; format: cell-based
[6] = test system: MV4-11; test: Antitumor activity against human MV4-11 cells xenografted in BALB/c mouse assessed as inhibition of tumor growth at 50 mg/kg, po bid for 14 days measured on day 30; format: functional
Procedure, shortened: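 Female BALB/c nude mice, 6-8 weeks old, were implanted s.c. in the right flank with 1 × 10⁷ MV4-11 cells. Dosing began at tumor size 200-300 mm³, with four mice per group randomized. Treatment was 50 mg/kg oral gavage b.i.d. for 14 days (day 16 to 29) in 10% NMP/20% Cremophor EL/70% saline vehicle. Calipers gave tumor volume = 0.5 × length × width².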

[7] = test system: Rattus norvegicus; test: Elimination half life in iv dosed Sprague-Dawley rat; format: ADME, organism-based; conditions: in vivo; procedure, shortened: as §1
[8] = Tmax in po dosed Sprague-Dawley rat; format: ADME, organism-based; conditions: in vivo; procedure, shortened: as §1
[9] = Oral bioavailability in Sprague-Dawley rat; format: ADME, organism-based; conditions: in vivo; procedure, shortened: as §1
[10] = molecular target: Mast/stem cell growth factor receptor Kit (Homo sapiens, UniProt P10721); test: Inhibition of c-Kit autophosphorylation in human Kasumi-1 cells by Western blot analysis; format: cell-based
[11] = molecular target: Vascular endothelial growth factor receptor 2 (Homo sapiens, UniProt P35968); test: Inhibition of KDR autophosphorylation in HUVEC by Western blot analysis; format: cell-based
[12] = Cmax in po dosed Sprague-Dawley rat; format: ADME, organism-based; set-up: route oral; conditions: in vivo; procedure, shortened: as §1
[13] = test system: MV4-11; test: Cytotoxicity against human MV4-11 cells by MTT assay
[14] = AUC in po dosed Sprague-Dawley rat; format: ADME, organism-based; conditions: plasma; procedure, shortened: as §1
[15] = AUC in iv dosed Sprague-Dawley rat; format: ADME, organism-based; conditions: plasma; procedure, shortened: as §1

Sequence of Platelet-derived growth factor receptor beta (P09619 whole entry): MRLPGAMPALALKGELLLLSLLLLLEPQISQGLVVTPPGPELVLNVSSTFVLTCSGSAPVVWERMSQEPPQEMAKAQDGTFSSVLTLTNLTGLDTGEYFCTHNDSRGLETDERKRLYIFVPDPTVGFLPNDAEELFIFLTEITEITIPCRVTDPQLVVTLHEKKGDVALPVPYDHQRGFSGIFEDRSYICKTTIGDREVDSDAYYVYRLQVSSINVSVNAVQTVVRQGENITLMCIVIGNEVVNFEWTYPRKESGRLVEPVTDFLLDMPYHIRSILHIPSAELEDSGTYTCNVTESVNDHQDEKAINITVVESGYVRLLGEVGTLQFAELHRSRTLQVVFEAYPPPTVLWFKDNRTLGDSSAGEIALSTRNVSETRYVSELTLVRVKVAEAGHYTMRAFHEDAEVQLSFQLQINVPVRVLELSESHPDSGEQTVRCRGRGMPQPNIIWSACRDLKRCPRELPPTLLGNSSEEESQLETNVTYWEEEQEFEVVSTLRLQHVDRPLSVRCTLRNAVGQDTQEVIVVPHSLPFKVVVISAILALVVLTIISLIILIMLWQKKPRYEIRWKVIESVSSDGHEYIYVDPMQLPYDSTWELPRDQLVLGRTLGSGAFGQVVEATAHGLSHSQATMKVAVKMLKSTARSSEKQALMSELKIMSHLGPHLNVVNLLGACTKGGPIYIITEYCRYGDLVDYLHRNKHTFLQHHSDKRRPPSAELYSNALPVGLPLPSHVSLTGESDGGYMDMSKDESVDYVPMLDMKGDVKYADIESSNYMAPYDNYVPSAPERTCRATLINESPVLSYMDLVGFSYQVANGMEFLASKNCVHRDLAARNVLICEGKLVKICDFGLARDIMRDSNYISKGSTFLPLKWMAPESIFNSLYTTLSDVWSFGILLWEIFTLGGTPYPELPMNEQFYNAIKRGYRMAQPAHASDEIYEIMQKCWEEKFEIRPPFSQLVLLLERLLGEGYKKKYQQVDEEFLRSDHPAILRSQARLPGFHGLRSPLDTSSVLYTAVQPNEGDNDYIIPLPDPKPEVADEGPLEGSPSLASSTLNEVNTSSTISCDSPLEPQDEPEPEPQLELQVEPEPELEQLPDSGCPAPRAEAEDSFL
Sequence of Vascular endothelial growth factor receptor 2 (P35968 whole entry): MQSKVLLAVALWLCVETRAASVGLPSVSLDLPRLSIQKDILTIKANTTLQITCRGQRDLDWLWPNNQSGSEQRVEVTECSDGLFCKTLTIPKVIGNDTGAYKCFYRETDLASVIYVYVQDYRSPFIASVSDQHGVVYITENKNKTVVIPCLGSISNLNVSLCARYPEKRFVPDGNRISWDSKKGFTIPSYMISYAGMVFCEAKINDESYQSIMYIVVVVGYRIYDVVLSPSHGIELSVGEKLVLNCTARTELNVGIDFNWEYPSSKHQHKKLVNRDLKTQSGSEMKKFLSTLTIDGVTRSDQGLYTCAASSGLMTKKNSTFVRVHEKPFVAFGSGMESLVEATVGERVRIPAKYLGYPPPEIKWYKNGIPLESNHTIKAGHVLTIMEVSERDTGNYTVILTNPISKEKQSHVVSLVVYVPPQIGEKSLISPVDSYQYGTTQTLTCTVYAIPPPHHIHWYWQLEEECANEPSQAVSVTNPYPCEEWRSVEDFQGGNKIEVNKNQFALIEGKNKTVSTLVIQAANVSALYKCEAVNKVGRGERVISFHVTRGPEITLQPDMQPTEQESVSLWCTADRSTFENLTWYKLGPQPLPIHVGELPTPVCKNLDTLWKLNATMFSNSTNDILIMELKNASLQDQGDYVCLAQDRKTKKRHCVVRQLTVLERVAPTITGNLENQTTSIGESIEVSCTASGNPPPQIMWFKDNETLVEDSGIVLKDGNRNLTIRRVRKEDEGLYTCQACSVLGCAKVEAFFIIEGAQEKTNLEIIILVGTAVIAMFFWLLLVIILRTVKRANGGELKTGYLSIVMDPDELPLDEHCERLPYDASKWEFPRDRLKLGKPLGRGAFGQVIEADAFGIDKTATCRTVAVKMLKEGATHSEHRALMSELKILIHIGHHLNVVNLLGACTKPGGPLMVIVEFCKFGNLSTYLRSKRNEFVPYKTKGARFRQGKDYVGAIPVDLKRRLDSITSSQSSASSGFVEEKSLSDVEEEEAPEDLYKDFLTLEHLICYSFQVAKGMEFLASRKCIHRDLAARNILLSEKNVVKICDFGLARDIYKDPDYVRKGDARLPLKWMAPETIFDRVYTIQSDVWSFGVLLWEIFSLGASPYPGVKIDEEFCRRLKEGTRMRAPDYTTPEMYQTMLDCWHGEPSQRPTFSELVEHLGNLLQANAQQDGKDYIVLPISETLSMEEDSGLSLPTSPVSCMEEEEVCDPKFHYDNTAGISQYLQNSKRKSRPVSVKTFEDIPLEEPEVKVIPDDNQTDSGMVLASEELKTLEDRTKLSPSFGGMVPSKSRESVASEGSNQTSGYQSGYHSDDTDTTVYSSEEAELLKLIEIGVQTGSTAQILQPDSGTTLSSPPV
Sequence of Mast/stem cell growth factor receptor Kit (P10721 whole entry): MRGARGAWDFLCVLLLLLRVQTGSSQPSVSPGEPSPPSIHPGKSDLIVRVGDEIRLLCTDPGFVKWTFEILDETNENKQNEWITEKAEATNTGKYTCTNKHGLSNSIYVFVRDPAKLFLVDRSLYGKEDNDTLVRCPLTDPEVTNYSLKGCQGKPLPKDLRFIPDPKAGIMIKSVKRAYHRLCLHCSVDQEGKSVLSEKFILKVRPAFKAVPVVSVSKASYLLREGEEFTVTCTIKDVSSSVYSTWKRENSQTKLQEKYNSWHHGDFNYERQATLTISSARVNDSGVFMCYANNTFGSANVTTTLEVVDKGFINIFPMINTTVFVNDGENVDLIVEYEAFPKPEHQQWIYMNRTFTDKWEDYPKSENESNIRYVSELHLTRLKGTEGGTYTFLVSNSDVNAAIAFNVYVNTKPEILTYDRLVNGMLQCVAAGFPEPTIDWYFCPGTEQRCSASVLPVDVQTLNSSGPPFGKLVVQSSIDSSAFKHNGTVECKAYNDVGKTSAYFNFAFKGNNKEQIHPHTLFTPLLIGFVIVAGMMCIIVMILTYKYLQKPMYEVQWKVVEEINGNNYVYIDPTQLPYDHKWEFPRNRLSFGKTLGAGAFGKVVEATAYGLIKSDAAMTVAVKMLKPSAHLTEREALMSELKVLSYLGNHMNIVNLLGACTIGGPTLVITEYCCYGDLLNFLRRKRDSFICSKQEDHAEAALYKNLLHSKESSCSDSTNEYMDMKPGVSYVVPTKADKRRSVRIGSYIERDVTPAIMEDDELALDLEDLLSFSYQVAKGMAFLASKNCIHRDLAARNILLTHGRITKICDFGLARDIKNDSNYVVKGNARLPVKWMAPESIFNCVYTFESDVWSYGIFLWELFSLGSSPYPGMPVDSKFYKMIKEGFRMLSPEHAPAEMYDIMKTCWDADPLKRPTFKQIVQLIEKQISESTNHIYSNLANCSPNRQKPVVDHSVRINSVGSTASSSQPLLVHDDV

IC50 [1] | Compound | further results
12 nM | Cc1cc(/C=C2\C(=O)Nc3ccc(F)cc32)c2ccccc(OCCCN(C)C)c1-2 | –
98 nM | Cc1cc(C=C2C(=O)Nc3ccc(F)cc32)c2ccccc(OCCN3CCC[C@H]3CO)c1-2 (mixture of isomers) | IC50 [2]: 67 nM; Vss/F [3]: 1232.4 mL/kg; IC50 [4]: 28 nM; IC50 [5]: 70 nM; inhibition in vivo at 50 mg/kg [6]: 99%; t1/2 [7]: 108 min; Tmax [8]: 2 h; bioavailability [9]: 22.8%; IC50 [10]: 44 nM; IC50 [11]: 186 nM; Cmax [12]: 566 ng/mL; IC50 [13]: 87 nM; AUC [14]: 3220 ng·h/mL; AUC [15]: 1410 ng·h/mL
1460 nM | Cc1cc(/C=C2\C(=O)Nc3ncccc32)c2ccccc(OCCCN(C)C)c1-2 | –
14 nM | CCN(CC)CCCOc1ccccc2c(/C=C3\C(=O)Nc4ccc(F)c(F)c43)cc(C)c1-2 | –
> 1000 nM | O=C1Nc2ccc(Br)cc2/C1=C\c1ccc2cccccc1-2 | –
90 nM | Cc1cc(/C=C2\C(=O)Nc3ncc(F)cc32)c2ccccc(OCCCN3CCOCC3)c1-2 | –
742 nM | Cc1cc(/C=C2/C(=O)Nc3cc(F)ccc32)c2ccccc(OCCCN(C)C)c1-2 | –
19 nM | Cc1cc(/C=C2\C(=O)Nc3ccc(F)cc32)c2ccccc(OCCN3CCOCC3)c1-2 | –
17 nM | Cc1cc(/C=C2\C(=O)Nc3ccc(F)c(F)c32)c2ccccc(OCCCN3CCCCC3)c1-2 | –
177 nM | Cc1cc(/C=C2/C(=O)Nc3c(F)cccc32)c2ccccc(OCCCN(C)C)c1-2 | –
> 1000 nM | Cc1ccc2c(c1)/C(=C/c1ccc3cccccc1-3)C(=O)N2 | –
> 1000 nM | Cc1cc(/C=C2/C(=O)Nc3ccccc32)c2cccccc1-2 | –
86 nM | Cc1cc(/C=C2\C(=O)Nc3ncc(Br)cc32)c2ccccc(OCCCN3CCOCC3)c1-2 | –
128 nM | Cc1cc(/C=C2\C(=O)Nc3ccc(F)cc32)c2cccccc1-2 | –
470 nM | O=C1Nc2ccccc2C1=Cc1ccc2cccccc1-2 | –
12 nM | Cc1cc(/C=C2\C(=O)Nc3ccc(F)c(F)c32)c2ccccc(OCCCN3CCOCC3)c1-2 | –
23 nM | O=C1Nc2ccc(F)cc2/C1=C/c1cc(F)c2cccccc1-2 | –
30 nM | CCN(CC)CCCOc1ccccc2c(/C=C3/C(=O)Nc4ccc(F)cc43)cc(C)c1-2 | –
5 nM | Cc1cc(/C=C2\C(=O)Nc3ccc(F)c(F)c32)c2ccccc(OCCCN(C)C)c1-2 | –
224 nM | Cc1cc(/C=C2\C(=O)Nc3ccc(F)cc32)c2ccccc(OCCCN3CCOCC3)c1-2 | –
18 nM | Cc1cc(/C=C2\C(=O)Nc3ccc(F)cc32)c2ccccc(OCCN3CCC(N(C)C)CC3)c1-2 | –
> 1000 nM | O=C1Nc2ccc(Br)cc2/C1=C/c1ccc2cccccc1-2 | –
60 nM | Cc1cc(/C=C2/C(=O)Nc3ccc(F)cc32)c2cccccc1-2 | –
> 1000 nM | O=C1Nc2ccc(F)cc2/C1=C/c1ccc2cccccc1-2 | –
> 1000 nM | CN(C)S(=O)(=O)c1ccc2c(c1)/C(=C/c1ccc3cccccc1-3)C(=O)N2 | –
39 nM | CCN(CC)CCCOc1ccccc2c(/C=C3\C(=O)Nc4ccc(F)cc43)cc(C)c1-2 | –
25 nM | Cc1cc(/C=C2/C(=O)Nc3ccc(F)cc32)c2ccccc(OCCCN(C)C)c1-2 | –
> 1000 nM | Cc1cc(/C=C2\C(=O)Nc3ccccc32)c2cccccc1-2 | –
